We go through eight compounds from ChEMBL document CHEMBL3421533, “The Discovery of Orally Bioavailable Tyrosine Threonine Kinase (TTK) Inhibitors: 3-(4-(heterocyclyl)phenyl)-1H-indazole-5-carboxamides as Anticancer Agents” (J Med Chem, 2015).

One data set relates to MDA-MB-468. As to the kind of experiment: Cytotoxicity against human MDA-MB-468 cells after 5 days by sulforhodamine B assay. The class given is functional. The settings on record: Homo sapiens, MDA-MB-468, 120 h. In a few lines:
(§1)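 Cancer lines were seeded at 800–6000 cells per well according to growth rate, 24 h before compound overlay. After culture, cells were fixed in situ and stained with sulforhodamine B. GI50 values were derived by curve fitting.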
(In general: Sulforhodamine B stains cellular protein and so reports cell mass.)

In the next data set the target is T1, Aurora kinase A (Homo sapiens, UniProt O14965).
T1 sequence (O14965 whole entry): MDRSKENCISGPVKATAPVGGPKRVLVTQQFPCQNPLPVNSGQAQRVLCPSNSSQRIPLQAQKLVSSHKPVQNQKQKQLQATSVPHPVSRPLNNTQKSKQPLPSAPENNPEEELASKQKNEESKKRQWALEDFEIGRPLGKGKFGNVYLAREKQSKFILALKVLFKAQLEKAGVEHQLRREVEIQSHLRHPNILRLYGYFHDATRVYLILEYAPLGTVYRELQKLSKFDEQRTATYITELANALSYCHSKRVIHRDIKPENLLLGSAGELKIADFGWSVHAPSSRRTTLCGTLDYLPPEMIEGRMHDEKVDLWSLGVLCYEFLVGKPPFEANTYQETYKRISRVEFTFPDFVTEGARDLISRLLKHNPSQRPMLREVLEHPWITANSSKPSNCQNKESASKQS
The experiment in a line: Inhibition of recombinant AURKA (unknown origin) preincubated for 15 mins prior to ATP addition by FRET-based homogenous assay.

The nature of data set [1]: Cytotoxicity against human HCT116 cells after 5 days by sulforhodamine B assay. The note with it: Homo sapiens, HCT-116, 120 h. The class given is functional, HCT-116. In a few lines:
as §1

Data set [2] concerns the target T2, Dual specificity protein kinase TTK (Homo sapiens, UniProt P33981).
T2 sequence (P33981 whole entry): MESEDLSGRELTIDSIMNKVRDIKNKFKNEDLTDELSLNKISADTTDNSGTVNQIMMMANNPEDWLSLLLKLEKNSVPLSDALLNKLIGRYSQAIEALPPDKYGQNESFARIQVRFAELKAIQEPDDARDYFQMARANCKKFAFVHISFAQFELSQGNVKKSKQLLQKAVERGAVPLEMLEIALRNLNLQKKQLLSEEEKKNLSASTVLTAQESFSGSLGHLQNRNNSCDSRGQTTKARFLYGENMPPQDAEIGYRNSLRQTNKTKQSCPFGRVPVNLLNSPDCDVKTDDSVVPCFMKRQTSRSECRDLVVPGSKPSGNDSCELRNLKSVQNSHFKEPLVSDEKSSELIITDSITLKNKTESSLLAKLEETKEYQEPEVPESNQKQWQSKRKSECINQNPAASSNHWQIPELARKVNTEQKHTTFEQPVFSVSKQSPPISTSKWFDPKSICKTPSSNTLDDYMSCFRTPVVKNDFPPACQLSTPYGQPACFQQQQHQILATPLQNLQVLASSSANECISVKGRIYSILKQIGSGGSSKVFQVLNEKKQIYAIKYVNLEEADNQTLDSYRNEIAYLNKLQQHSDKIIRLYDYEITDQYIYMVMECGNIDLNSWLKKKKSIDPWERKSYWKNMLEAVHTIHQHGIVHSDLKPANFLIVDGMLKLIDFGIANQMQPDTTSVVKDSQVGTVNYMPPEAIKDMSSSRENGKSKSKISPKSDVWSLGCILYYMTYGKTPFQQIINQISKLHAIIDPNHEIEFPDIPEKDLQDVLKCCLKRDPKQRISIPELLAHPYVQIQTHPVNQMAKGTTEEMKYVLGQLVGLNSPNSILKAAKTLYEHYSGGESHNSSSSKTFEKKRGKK
As to the kind of experiment: Inhibition of amino terminal GST-fused full length human TTK using His6-SUMO-TTK-N as substrate preincubated for 15 mins prior to ATP addition by indirect ELISA detection system. (An ELISA detects its analyte on a solid surface through an enzyme-linked reagent.)

A short description of data set [3]: Half life in mouse liver microsomes at 1 uM by LC-MS analysis. The class given is ADME. The settings on record: liver microsomes. In general terms: Liver microsomes are a subcellular fraction often used to study metabolism.
Data set [4] deals with Vascular endothelial growth factor receptor 2 (Homo sapiens, UniProt P35968). As to the kind of experiment: Inhibition of recombinant KDR (unknown origin) preincubated for 15 mins prior to ATP addition by FRET-based homogenous assay.
Vascular endothelial growth factor receptor 2, sequence (P35968 whole entry): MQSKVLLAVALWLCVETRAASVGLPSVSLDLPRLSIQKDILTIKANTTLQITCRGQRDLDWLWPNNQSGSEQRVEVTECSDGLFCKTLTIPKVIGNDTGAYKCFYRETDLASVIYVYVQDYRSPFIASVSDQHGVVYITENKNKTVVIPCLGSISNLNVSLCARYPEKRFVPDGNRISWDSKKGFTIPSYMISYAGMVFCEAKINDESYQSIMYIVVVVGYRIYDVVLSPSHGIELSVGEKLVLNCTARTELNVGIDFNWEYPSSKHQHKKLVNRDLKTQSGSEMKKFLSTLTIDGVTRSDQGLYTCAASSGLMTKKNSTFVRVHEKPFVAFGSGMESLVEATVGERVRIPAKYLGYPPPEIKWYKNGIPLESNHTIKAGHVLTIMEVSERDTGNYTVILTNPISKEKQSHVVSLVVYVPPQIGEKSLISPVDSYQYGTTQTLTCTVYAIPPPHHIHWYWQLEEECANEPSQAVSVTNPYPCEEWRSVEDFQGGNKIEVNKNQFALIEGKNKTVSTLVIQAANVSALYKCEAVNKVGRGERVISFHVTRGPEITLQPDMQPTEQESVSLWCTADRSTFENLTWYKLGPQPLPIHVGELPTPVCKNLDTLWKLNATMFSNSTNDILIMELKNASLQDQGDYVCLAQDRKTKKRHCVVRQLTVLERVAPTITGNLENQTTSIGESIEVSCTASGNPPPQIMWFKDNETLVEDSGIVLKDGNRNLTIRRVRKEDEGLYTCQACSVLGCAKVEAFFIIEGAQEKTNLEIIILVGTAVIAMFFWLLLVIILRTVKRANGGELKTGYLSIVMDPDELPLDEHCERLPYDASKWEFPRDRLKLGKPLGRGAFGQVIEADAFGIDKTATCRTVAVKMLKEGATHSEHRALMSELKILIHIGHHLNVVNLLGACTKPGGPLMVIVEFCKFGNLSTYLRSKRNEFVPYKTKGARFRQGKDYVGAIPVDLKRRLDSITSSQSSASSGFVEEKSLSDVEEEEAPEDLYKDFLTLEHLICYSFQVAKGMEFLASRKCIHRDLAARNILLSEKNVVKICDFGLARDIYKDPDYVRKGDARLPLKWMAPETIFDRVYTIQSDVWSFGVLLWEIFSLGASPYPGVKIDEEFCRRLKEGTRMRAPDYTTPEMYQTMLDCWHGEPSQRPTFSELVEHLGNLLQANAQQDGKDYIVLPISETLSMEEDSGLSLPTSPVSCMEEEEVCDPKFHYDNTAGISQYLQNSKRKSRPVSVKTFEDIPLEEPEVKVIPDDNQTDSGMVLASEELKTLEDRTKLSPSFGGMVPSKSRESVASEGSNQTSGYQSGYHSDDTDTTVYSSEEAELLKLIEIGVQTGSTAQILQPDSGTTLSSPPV
Data set [5] is described as follows: Half life in rat liver microsomes at 1 uM by LC-MS analysis. Type of data set: ADME. The note with it: liver microsomes.
Data set [6] is described as follows: Cmax in athymic CD1 nude mouse at 10 mg/kg, po by LC-MS/MS analysis. Type of data set: ADME, organism-based. The note with it: athymic CD1 nude, in vivo. On the set-up: dose 10 mg/kg, route oral.
A short description of data set [7]: Cytotoxicity against human OVCAR3 cells after 5 days by sulforhodamine B assay. Type of data set: functional, OVCAR-3. The settings on record: Homo sapiens, OVCAR-3, 120 h.
Data set [8] in a line: AUCinfinity in athymic CD1 nude mouse at 10 mg/kg, po by LC-MS/MS analysis. The settings on record: athymic CD1 nude, plasma. The arrangement: time infinity, dose 10 mg/kg, route oral. Type of data set: ADME, organism-based, Plasma.
The nature of data set [9]: AUCinfinity in Sprague-Dawley rat at 5 mg/kg, po by LC-MS/MS analysis. Type of data set: ADME, organism-based. The arrangement: time infinity, dose 5 mg/kg, route oral. The settings on record: plasma.
Data set [10] concerns the target Aurora kinase B/Inner centromere protein (Homo sapiens, UniProt Q96GD4). The experiment in a line: Inhibition of AURKB/INCENP (unknown origin) preincubated for 15 mins prior to ATP addition by FRET-based homogenous assay. The class given is protein-complex assay. The method in brief:
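The enzyme was AURKB/INCENP in a FRET-based homogeneous assay run to kit specifications, with ATP at 128 μM. […] Each IC50 came from a single determination, reported with its standard fitting error.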

Data set [11] is described as follows: AUCinfinity in Sprague-Dawley rat at 1 mg/kg, iv by LC-MS/MS analysis. The class given is ADME, organism-based. On the set-up: time infinity, dose 1 mg/kg, route intravenous. The note with it: plasma.
Data set [12] can be described thus: Clearance in Sprague-Dawley rat at 1 mg/kg, iv by LC-MS/MS analysis. Type of data set: ADME, organism-based. On the set-up: dose 1 mg/kg, route intravenous. The note with it: in vivo.
A short description of data set [13]: Oral bioavailability in Sprague-Dawley rat at 5 mg/kg by LC-MS/MS analysis. The note with it: in vivo. Type of data set: ADME, organism-based.
The next data set concerns the target Cytochrome P450 3A4 (Homo sapiens, UniProt P08684). As to the kind of experiment: Inhibition of human CYP3A4 using BFC as substrate preincubated for 10 mins followed by enzyme/substrate addition measured after 30 mins by fluorescence assay. Type of data set: ADME.
Data set [14] can be described thus: Half life in Sprague-Dawley rat at 1 mg/kg, iv by LC-MS/MS analysis. Type of data set: ADME, organism-based. The arrangement: dose 1 mg/kg, route intravenous. The settings on record: in vivo.
The species entered for the next data set is Homo sapiens. As to the kind of experiment: Selectivity ratio of IC50 for AURKB/INCENP (unknown origin) to IC50 for amino terminal GST-fused full length human TTK.
Data set [15] is described as follows: AUC in athymic CD1 nude mouse at 10 mg/kg, po by LC-MS/MS analysis. The class given is ADME, organism-based. On the set-up: dose 10 mg/kg, route oral. The note with it: plasma.

Aurora kinase B/Inner centromere protein, sequence (Q96GD4 whole entry): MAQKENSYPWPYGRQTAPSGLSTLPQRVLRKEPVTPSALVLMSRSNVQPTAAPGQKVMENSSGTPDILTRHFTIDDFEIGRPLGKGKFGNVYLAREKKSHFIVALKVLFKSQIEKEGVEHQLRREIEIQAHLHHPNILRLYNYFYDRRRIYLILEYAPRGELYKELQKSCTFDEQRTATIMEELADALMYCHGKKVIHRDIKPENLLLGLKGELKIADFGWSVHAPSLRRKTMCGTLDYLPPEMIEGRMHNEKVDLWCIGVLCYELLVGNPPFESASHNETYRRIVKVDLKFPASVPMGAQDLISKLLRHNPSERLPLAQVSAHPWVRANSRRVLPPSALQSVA
Aurora kinase B/Inner centromere protein, sequence (Q9NQS7 whole entry, further chain): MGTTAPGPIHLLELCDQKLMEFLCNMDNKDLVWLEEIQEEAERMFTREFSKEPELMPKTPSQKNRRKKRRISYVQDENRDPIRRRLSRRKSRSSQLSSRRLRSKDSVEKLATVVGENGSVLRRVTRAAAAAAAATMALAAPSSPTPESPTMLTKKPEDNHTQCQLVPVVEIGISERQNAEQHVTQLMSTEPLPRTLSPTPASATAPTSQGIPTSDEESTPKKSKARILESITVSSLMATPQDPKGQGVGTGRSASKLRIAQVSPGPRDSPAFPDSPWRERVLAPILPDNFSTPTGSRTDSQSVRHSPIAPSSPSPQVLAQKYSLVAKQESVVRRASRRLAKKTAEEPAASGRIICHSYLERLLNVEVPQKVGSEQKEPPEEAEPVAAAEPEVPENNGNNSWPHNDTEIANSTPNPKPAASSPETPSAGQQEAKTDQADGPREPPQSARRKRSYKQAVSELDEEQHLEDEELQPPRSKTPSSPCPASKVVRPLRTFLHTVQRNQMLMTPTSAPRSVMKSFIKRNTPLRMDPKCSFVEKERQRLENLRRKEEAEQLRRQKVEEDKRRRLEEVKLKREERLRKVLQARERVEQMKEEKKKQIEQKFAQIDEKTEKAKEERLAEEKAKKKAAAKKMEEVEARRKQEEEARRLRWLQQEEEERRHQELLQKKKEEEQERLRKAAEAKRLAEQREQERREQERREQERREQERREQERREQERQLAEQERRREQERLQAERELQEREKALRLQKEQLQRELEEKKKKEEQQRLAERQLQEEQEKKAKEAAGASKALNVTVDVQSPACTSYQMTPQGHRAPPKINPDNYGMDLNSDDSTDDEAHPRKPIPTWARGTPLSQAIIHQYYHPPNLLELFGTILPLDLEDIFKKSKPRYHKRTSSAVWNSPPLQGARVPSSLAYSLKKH
Cytochrome P450 3A4, sequence (P08684 whole entry): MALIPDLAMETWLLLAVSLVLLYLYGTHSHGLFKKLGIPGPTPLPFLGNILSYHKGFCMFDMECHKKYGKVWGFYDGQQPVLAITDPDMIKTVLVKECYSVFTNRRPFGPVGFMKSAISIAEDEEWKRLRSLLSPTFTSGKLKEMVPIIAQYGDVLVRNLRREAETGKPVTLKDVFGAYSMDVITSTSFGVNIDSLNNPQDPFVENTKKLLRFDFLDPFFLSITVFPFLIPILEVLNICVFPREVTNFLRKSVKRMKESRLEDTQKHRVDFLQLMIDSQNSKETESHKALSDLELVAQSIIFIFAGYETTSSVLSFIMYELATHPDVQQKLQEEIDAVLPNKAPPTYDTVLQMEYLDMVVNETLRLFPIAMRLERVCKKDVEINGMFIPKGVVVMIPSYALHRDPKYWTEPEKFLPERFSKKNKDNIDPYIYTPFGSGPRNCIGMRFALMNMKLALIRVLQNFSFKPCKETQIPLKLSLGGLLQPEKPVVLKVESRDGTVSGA

As for `O=C(CC1(N2CCOCC2)CCCCC1)Nc1ccc2[nH]nc(-c3ccc(N4CCOCC4)cc3)c2c1`, the GI50 – broadly, the concentration at which growth is held to half of that of the control – in the data set on MDA-MB-468 was 440 nM; in [1], 94 nM. The IC50 – broadly, the concentration at which inhibition is half-maximal – came to 2100 nM at Aurora kinase A, 12 nM in [2] and 1200 nM in data set [4]. The half-life (in general, the time in which the quantity being followed falls by half) at 1 µM in data set [3] is 5.8 min; in [5], 10 min.

Regarding `O=C(N[C@@H](c1ccccn1)C1CC1)c1ccc2[nH]nc(-c3ccc(N4C5CCC4COC5)cc3)c2c1`, the concentration in data set [6] peaked (Cmax) at 1500 ng/mL. In addition, the figures for the GI50 (in the data set with MDA-MB-468; in [7]; in data set [1]) were 130 nM, 150 nM and 21 nM, respectively. Further, the AUC(0-inf) (in general, total exposure, with the tail of the curve extrapolated) is 2100 ng·h/mL in [8], 890 ng·h/mL in [9] and 240 ng·h/mL in data set [11]. Also, the IC50 in data set [10] worked out at 1200 nM; in data set [2], 2 nM; on Cytochrome P450 3A4 it was 1400 nM. Moreover, the clearance – broadly, a measure of how efficiently the substance is removed, as volume per time – in data set [12] amounted to 71 mL/min/kg. Moreover, the bioavailability (in general, dose-corrected exposure relative to a reference, in per cent) in data set [13] came to 75%. In addition, the half-life in data set [14] was 24 min. Moreover, the half-life at 1 µM in data set [3] and in data set [5] was over 60 min throughout.

In the case of `O=C(N[C@H](c1ccccn1)C1CCCC1)c1ccc2[nH]nc(-c3ccc(N4C5CCC4COC5)cc3)c2c1`, the IC50 in data set [10] was 1400 nM; at Cytochrome P450 3A4 it was 930 nM. This compound also came in with a bioavailability in data set [13] of 39%.

Consider `O=C(N[C@H](c1ncccn1)C1CCCC1)c1ccc2[nH]nc(-c3ccc(N4[C@H]5CC[C@H]4CC(O)C5)cc3)c2c1` (some centres undefined), for which the Cmax (usually the peak of the concentration-time curve) in [6] was 750 ng/mL. Further, the concentration for 50% growth inhibition (GI50) in the data set on MDA-MB-468 amounted to 14 nM; in [7], 20 nM; in [1], 1 nM. The AUC(0-inf) in data set [8] was 970 ng·h/mL; in data set [9] it was 140 ng·h/mL; in data set [11], 130 ng·h/mL. Moreover, the IC50 in [10] worked out at 620 nM; in data set [2], 1.1 nM. The compound further returned a clearance in data set [12] of 125 mL/min/kg. The bioavailability in [13] is 21%. Besides, the half-life in [14] was 43.8 min. Besides, the half-life at 1 µM in [3] and in data set [5] was over 60 min each time.

With `O=C(N[C@H](CC1CC1)c1ccccn1)c1ccc2[nH]nc(-c3ccc(N4[C@H]5CC[C@H]4CC(O)C5)cc3)c2c1` (some centres undefined), in data set [6], the highest level (Cmax) was 1200 ng/mL. In addition, the GI50 in the data set with MDA-MB-468 came out at 27 nM; in data set [1] it was 16 nM. The AUC(0-inf) turned out to be 1900 ng·h/mL in [8], 270 ng·h/mL in [9] and 290 ng·h/mL in data set [11]. In addition, the results for the IC50 (in [10]; in data set [2]; against Cytochrome P450 3A4) were 1200 nM, 1.5 nM and 1300 nM, respectively. For the same compound, in data set [12], the clearance amounted to 57 mL/min/kg. The Ratio IC50 in the data set listed under Homo sapiens was over 100. This compound gave a bioavailability in data set [13] of 19%. In addition, the half-life in data set [14] is 22.8 min. The half-life at 1 µM in data set [3] and in [5] was over 60 min each time.

In the case of `CN1CCC(Oc2ccc(-c3n[nH]c4ccc(NC(=O)C(c5ccsc5)C5CCCC5)cc34)cc2)CC1` (racemic), the concentration for 50% growth inhibition (GI50) came out at 190 nM with MDA-MB-468 and 59 nM in data set [1]. For the same compound, the figures for the IC50 (on Aurora kinase A; in [2]) were 2300 nM and 8 nM, respectively. Moreover, the half-life at 1 µM came to 29 min in [3] and 15 min in [5].

In the case of `CN1CCC(Oc2ccc(-c3n[nH]c4ccc(C(=O)NC(c5ccsc5)C5CCCC5)cc34)cc2)CC1` (racemic), the GI50 in the data set on MDA-MB-468 is 90 nM; in [1], 17 nM. Moreover, the results for the IC50 (at Aurora kinase A; in [2]; in [4]) were 2000 nM, 2.7 nM and 2900 nM, respectively. Besides, the figures for the half-life at 1 µM in [3] and in data set [5] were 21 min and 24 min, respectively.

`CC(C)CC(NC(=O)c1ccc2[nH]nc(-c3ccc(O[C@H]4C[C@H]5CC[C@@H](C4)N5C=O)cc3)c2c1)c1ccccn1` (mixture of isomers): the highest level in data set [6] (Cmax) was 280 ng/mL. Also, the GI50 in the data set with MDA-MB-468 was determined as 150 nM; in data set [1], 64 nM. In addition, the AUC (as a rule, concentration integrated over time) in data set [15] stood at 660 ng·h/mL. The IC50 in data set [10] came out at 300 nM; in data set [2], 3 nM; at Cytochrome P450 3A4, 410 nM.
